Published values from different studies.
Target: MAP kinase-activated protein kinase 5 (MAPKAPK5, Homo sapiens, UniProt Q8IW41)
Residues used in one study (Q8IW41 1-473): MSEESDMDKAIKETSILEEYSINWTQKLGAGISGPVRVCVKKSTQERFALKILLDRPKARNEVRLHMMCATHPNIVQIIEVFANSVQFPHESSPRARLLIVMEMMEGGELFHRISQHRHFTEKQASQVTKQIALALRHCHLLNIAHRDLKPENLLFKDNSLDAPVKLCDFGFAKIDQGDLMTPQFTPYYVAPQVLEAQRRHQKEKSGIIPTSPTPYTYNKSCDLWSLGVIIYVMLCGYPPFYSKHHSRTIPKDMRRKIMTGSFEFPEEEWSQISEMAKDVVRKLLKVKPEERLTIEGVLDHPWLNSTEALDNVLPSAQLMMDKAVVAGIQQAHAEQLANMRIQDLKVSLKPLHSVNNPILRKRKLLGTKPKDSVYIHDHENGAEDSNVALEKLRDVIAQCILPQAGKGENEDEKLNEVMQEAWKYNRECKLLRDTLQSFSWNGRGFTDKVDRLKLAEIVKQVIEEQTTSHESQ

| effect on | technique | concentration | remaining binding [%] | SMILES |
| --- | --- | --- | --- | --- |
| cell-free assay | competition with immobilised ligand | 1 µM | 75 | O=C(Nc1ccc(Oc2ccc(F)cc2)cc1)N1CCc2ncccc2[C@H]1c1ccc(F)cc1 |
| binding |  | 1 µM | 74 | CN(C)c1ncc(F)c(-c2cnn3ncccc23)n1 |
| binding | competition with immobilised ligand | 1 µM | 96 | COc1cnc(Nc2cccc(S(N)(=O)=O)c2)nc1N1CCN(c2ccccc2)CC1 |
| cell-free assay | competition with immobilised ligand | 1 µM | 93 | CCS(=O)(=O)c1cc2cc(C[C@](O)(CC(C)(C)c3ccc(F)cc3C(N)=O)C(F)(F)F)[nH]c2cn1 |
| binding | competition with immobilised ligand | 1 µM | 100 | O=C(c1ccc(Nc2ncc(Cl)c(-c3ccc(Cl)s3)n2)cc1)N1CCC(N2CCCC2)CC1 |
| binding |  | 1 µM | 99 | CN(c1nccc(-c2cnn3ncccc23)n1)C1CC1 |
| cell-free assay | competition with immobilised ligand | 1 µM | 99 | CN(C)CC#Cc1ccc(OCCCc2sc(N3CCc4cccc(C(=O)Nc5nc6ccccc6s5)c4C3)nc2C(=O)O)c(F)c1 |
| binding | competition with immobilised ligand | 1 µM | 80 | O=C(c1ccc(Nc2ncc(Cl)c(-c3cc4ccccc4s3)n2)cc1)N1CCC(N2CCCC2)CC1 |
| binding | competition with immobilised ligand | 1 µM | 97 | Nc1ncc2c(n1)-c1c([nH]c3ccc(C#CC4CC4)cc13)CCCC2 |
| cell-free assay | competition with immobilised ligand | 1 µM | 84 | C[C@H](c1cccc(C#N)c1)n1cc(Cl)cc(C(N)=O)c1=N |
| binding |  | 1 µM | 69 | C[C@@H]1CCN(c2nccc(-c3cnn4ncccc34)n2)C1 |
| binding | competition with immobilised ligand | 0.1 µM | 76 | C[C@@H](c1ccc(-n2cnc3c(N)ncnc32)cc1)N1CCc2nn(C)c(Cc3ccccc3)c2C1=O |
| binding | competition with immobilised ligand | 1 µM | 94 | O=C(Nc1c[nH]nc1C(=O)NC1CCNCC1)c1cc(F)cc(F)c1 |
| cell-free assay | competition with immobilised ligand | 0.1 µM | 86 | C[C@H](c1ccnc(Nc2nc3ccc(-c4cc(N(C)C)ncn4)cc3[nH]2)c1)N1CCN(C(=O)CC(F)(F)F)CC1 |
| binding |  | 1 µM | 100 | N[C@@H]1CCN(c2nccc(-c3cnn4ncccc34)n2)C1 |
| cell-free assay | competition with immobilised ligand | 1 µM | 87 | CS(=O)(=O)c1cc(C2(NC(=O)c3cncc4c3cnn4-c3ccc(F)cc3)CC2)ccn1 |
| binding | competition with immobilised ligand | 10 µM | 100 | c1cncc(-c2cccc(Nc3nccc(NC4CCCCC4)n3)c2)c1 |
| binding | competition with immobilised ligand | 1 µM | 100 | O=C(NCCCN1CCOCC1)c1ccc(Nc2ncc(Cl)c(-c3ccc(Cl)s3)n2)cc1 |
| binding |  | 1 µM | 77 | Cc1cnn2ncc(-c3ccnc(N(C)C)n3)c2c1 |
